Measured values reported in paper PMC5807869 (ACS Medicinal Chemistry Letters, 2018).
Values belong to the compound of their own block, whether it stands above or below them.

Tests used:
iv/po PK in rat = type: in vivo
Procedure, shortened: (§1)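 Each species study used two animals per dose. Clearance is the observed plasma clearance. The same studies also gave steady-state volume of distribution, half-life, oral bioavailability and percent renal clearance.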

[1] = Metabolic stability in human liver microsomes; type: in vitro ADME
[2] = Metabolic stability in human hepatocytes; type: in vitro ADME
[3] = Apparent passive permeability, RRCK; type: in vitro ADME, Canine
[4] = Predicted human pharmacokinetics; conditions: predicted from in vitro and in vivo properties
iv/po PK in NHP = type: in vivo, Cynomolgus monkeys; conditions: male, cynomolgus monkey, plasma, 1 mg/kg
Procedure, shortened: as §1

[5] = test system: broad spectrum BioPrint panel; assay: Broad spectrum BioPrint panel selectivity screening; conditions: no significant activities
PDE5A1 = PDE5A1 (Homo sapiens, UniProt O76074); assay: Phosphodiesterase SPA assay, PDE5A1; type: biochemical; conditions: PDE5/2 selectivity

- CLint scaled [1]: 16 mL/min/kg
- CLint scaled [2]: 18 mL/min/kg
- Papp ([3]; dog, MDCK): 23 ×10⁻⁶ cm/s
Compound: Cc1nn2c(-c3c(C)nn(C)c3-c3ccc(C(F)(F)F)cc3)nc(C)c2c(=O)[nH]1 [Compound 1]
- in vivo rat clearance profile (iv/po PK in rat): not show any extra-hepatic clearance pathways

- CLint scaled [1]: < 8 mL/min/kg
Compound: Cc1nn2c(-c3c(CO)nn(C)c3-c3ccc(C(F)(F)F)cc3)nc(C)c2c(=O)[nH]1 [Compound 5]

- predicted human plasma clearance [4]: 2.9 mL/min/kg
- predicted human t1/2 [4]: 3.7 h
- predicted human volume of distribution [4]: 0.9 L/kg
- CLint scaled [1]: < 8 mL/min/kg
- CLint scaled [2]: < 0.36 mL/min/kg
- decrease of passive permeability relative to 1 ([3]; RRCK Papp, 2 vs 1): 3 fold
- clearance (iv/po PK in NHP): 4 mL/min/kg
- IC50 or EC50 in BioPrint panel [5]: > 10 µM
- selectivity over other phosphodiesterases (margin) (PDE5A1): ≥ 1000 fold
Compound: Cc1nn2c(-c3c(C)nn(C)c3-c3ccc(C(F)(F)F)cc3)nc(CO)c2c(=O)[nH]1 [Compound 2, 7-(1,3-dimethyl-5-(4-(trifluoromethyl)phenyl)-1H-pyrazol-4-yl)-5-(hydroxymethyl)-2-methylimidazo[5,1-f][1,2,4]triazin-4(3H)-one]

- CLint scaled [1]: < 9.2 mL/min/kg
Compound: Cc1nn2c(-c3c(CO)nn(C)c3-c3ccc(C(F)(F)F)cc3)nc(CO)c2c(=O)[nH]1 [Compound 6]
